This note sets out measurements from ChEMBL document CHEMBL1146725, “Discovery and SAR of potent, orally available and brain-penetrable 5,6-dihydro-4H-3-thia-1-aza-benzo[e]azulen- and 4,5-dihydro-6-oxa-3-thia-1-aza-benzo[e]azulen derivatives as neuropeptide Y Y5 receptor antagonists” (Bioorg Med Chem Lett, 2004).

Several values for one entry are separate records, joined by “and”; a condition that tells them apart may be missing. Identical values can stand only once.

Series [1] concerns the target T1, Neuropeptide Y receptor type 5 (Homo sapiens, UniProt Q15761).
T1 sequence (Q15761 whole entry): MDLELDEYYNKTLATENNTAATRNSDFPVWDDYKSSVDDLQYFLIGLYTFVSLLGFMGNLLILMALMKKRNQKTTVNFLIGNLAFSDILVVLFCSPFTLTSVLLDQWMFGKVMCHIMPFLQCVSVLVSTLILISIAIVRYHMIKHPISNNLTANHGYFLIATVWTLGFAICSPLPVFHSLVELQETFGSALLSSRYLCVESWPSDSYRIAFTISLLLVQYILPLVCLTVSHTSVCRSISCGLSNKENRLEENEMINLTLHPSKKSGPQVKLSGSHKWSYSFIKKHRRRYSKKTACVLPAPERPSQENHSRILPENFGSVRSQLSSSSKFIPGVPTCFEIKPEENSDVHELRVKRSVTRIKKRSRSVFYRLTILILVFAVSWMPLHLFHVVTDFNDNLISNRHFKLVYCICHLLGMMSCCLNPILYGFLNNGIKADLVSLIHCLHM
Description: In vitro binding affinity against human neuropeptide Y5 receptor measured as Ca+ response. Summed up: (§1)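 Reported as IC50 (nM), each value the mean of three separate experiments.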

In series [2] the target is T2, Neuropeptide Y receptor type 5 (Rattus norvegicus, UniProt Q63634).
T2 sequence (Q63634 whole entry): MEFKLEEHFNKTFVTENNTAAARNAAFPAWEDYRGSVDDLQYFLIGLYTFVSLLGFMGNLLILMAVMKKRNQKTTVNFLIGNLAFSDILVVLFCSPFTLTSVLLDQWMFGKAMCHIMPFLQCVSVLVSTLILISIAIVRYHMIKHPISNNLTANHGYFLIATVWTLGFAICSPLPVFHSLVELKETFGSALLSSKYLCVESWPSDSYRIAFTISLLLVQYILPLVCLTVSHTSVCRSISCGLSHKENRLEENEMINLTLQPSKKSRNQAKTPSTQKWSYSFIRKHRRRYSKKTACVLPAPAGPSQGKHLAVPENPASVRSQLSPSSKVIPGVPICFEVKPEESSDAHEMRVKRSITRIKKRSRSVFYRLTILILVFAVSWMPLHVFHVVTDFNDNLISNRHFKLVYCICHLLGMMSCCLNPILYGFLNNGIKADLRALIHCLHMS
In words: In vitro binding affinity against rat neuropeptide Y5 receptor. The method, boiled down:
as §1

A short description of series [3]: (§2) Concentration (30 mg/kg, p.o.) in rat hypothalamus after 2 hours. In kind it is ADME, organism-based. As to conditions: hypothalamus, po. Summed up: (§3)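 Male rats (RA238), fasted overnight, given 30 mg/kg by oral gavage (5 mL/kg) in 20% Cremophore EL/water (w/w). Plasma and hypothalamus were sampled at 2 and 6 h post-dose and levels measured by LC-MS. Values are the mean of 3-6 animals per time point, as µg/mL plasma and µg/g hypothalamus.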

The target of series [4] is T1, Neuropeptide Y receptor type 5. In words: In vitro binding affinity against human neuropeptide Y5 receptor.
A short description of series [5]: (§4) Concentration (30 mg/kg, p.o.) in rat plasma after 2 hours. The format is ADME, organism-based. The settings on record: plasma, po. The method, boiled down:
as §3

The nature of series [6]: (§5) Concentration (30 mg/kg, p.o.) in rat plasma after 6 hours. As to conditions: plasma, po. The format is ADME, organism-based. The method, boiled down:
as §3

Series [7] is described as follows: (§6) Concentration (30 mg/kg, p.o.) in rat hypothalamus after 6 hours. The format is ADME, organism-based. The settings on record: hypothalamus, po. Summed up:
as §3

Series [8] concerns Rattus norvegicus. Described as §2. In kind it is ADME, organism-based. The settings on record: in vivo, po, 2 h. The method, boiled down:
as §3

The test system of series [9] is Rattus norvegicus. The description is as §4. In kind it is ADME, organism-based. As to conditions: in vivo, po, 2 h. Summed up:
as §3

The subject of series [10] is Rattus norvegicus. Described as §5. The format is ADME, organism-based. As to conditions: in vivo, po, 6 h. Summed up:
as §3

Series [11] concerns Rattus norvegicus. The description is as §6. In kind it is ADME, organism-based. The settings on record: in vivo, po, 6 h. Summed up: as §3

Turning to `CCCCC(=O)N1CCC(CNc2nc3c(s2)CCOc2ccc(F)cc2-3)CC1`, the IC50 (in general, the concentration needed to halve the response being measured) in series [1] was found to be 100 nM; in series [2] it was 6 nM; in [4], 7 nM. Moreover, the concentration at 2 h in series [3] turned out to be 2230 ng/g; in series [5], 740 ng/mL. The concentration at 6 h is 70 ng/mL in series [6] and 260 ng/g in series [7].
For `Cc1ccc2c(c1)-c1nc(NCC3CCN(C(=O)[C@H]4CCCO4)CC3)sc1CCO2`, the IC50 in [1] was 40 nM; in series [2], 2.9 nM; in series [4], 5 nM. The concentration at 2 h in series [3] is 1460 ng/g; in series [5] it was 870 ng/mL. Besides, the values for the concentration at 6 h in series [6] and in series [7] were 260 ng/mL and 400 ng/g, respectively.
As for `O=C([C@@H]1CCCO1)N1CCC(CNc2nc3c(s2)CCCc2ccc(F)cc2-3)CC1`, the concentration at 2 h in [3] amounted to 6690 ng/g; in series [5], 1600 ng/mL. The Concentration is 6.69 µg/g in [8]; 1600 ng/mL in series [9]; 320 ng/mL and 140 ng/mL in series [10]; 1.33 µg/g and 0.64 µg/g in [11]. This compound also showed an IC50 in series [4] of 2 nM.
